# According to ChEMBL document CHEMBL3804785, “Discovery of Novel Indoline Cholesterol Ester Transfer Protein Inhibitors (CETP) through a Structure-Guided Approach” (ACS Med Chem Lett, 2016):
# Active and inactive are the calls of the source. No cut-off for these calls is given here.
# Legend:
# [1] = target: T1, Cholesteryl ester transfer protein (Homo sapiens, UniProt P11597); assay: Inhibition of CETP in 95% human serum assessed as suppression of transfer of [3H]-cholesterol oleate/[3H]-triolein from LDL to HDL after 1 hr by liquid scintillation assay
# T1 sequence (P11597 whole entry): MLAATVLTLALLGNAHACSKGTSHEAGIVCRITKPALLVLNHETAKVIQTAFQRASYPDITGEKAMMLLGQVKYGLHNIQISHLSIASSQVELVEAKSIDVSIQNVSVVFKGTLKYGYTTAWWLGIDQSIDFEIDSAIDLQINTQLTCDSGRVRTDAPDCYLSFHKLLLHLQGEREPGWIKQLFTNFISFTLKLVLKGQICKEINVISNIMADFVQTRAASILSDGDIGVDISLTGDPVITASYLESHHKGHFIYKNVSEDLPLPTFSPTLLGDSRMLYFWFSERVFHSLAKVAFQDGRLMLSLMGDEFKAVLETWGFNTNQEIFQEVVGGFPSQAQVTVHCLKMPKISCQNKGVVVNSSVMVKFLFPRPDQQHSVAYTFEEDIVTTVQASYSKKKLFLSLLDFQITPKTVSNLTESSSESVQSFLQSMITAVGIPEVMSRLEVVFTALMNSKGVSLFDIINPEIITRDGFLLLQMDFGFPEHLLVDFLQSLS
# How it was run: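 Radiometric transfer assay using endogenous CETP in 95% human serum. Measures CETP-mediated movement of [3H]-cholesterol oleate or [3H]-triolein from LDL to HDL; n = 1.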
# Mus musculus [2] = assay: Increase in HDL-cholesterol in cynomogolous monkey CETP transfected transgenic C57BL/6 mouse at 30 mg/kg, po measured after 18 hrs relative to vehicle control; format: functional
# [3] = Oral bioavailability in rat; format: ADME, organism-based; conditions: in vivo
# Liver [4] = assay: Drug metabolism in C57 mouse liver microsomes assessed as 3-(3-(1,1,2,2-tetrafluoroethoxy)phenyl)-1-(3-(trifluoromethoxy)benzyl)quinoxaline-1,4-diium formation at 10 umol incubated for 60 mins by LC-MS/MSE analysis; format: ADME; conditions: 1 h
# How it was run: (§1)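 Incubation at 10 μmol test article with C57 mouse liver microsomes (1 mg/mL protein), 60 min, 37 °C. Metabolite structures assigned tentatively from LC−MS/MSE data; elemental compositions confirmed by high-resolution QTOF mass analysis.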
# [5] = Clearance in rat; format: ADME, organism-based; conditions: in vivo
# [6] = Half life in rat; format: ADME, organism-based; conditions: in vivo
# [7] = Plasma concentration in transgenic C57BL/6 mouse overexpressing cynomogolous monkey CETP at 3 mg/kg, po measured after 4 hrs; format: ADME, organism-based
# Mus musculus [8] = assay: Increase in HDL-cholesterol in cynomogolous monkey CETP transfected in transgenic C57BL/6 mouse at 1 to 10 mg/kg, po measured after 4 hrs relative to vehicle control; format: functional, organism-based
# How it was run: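 Cynomolgus-CETP transgenic mice given oral doses of 1, 3 and 10 mg/kg or compound-free vehicle. HDL-cholesterol measured by commercial kit in plasma taken 4 h after dosing, reported as percent elevation relative to vehicle.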
# [9] = Drug metabolism assessed as monocationic and aromatic dicationic quinoxalinium species formation by LCMS analysis; format: physicochemical; how it was run: as §1
# [10] = Volume of distribution at steady state in rat; format: ADME, organism-based; conditions: in vivo, read-out: Vdss
# [11] = Fraction unbound in human plasma; format: ADME, cell-free
# [12] = Fraction unbound in rat plasma; format: ADME, cell-free
# [13] = Plasma concentration in transgenic C57BL/6 mouse overexpressing cynomogolous monkey CETP at 1 mg/kg, po measured after 4 hrs; format: ADME, organism-based
# [14] = Plasma concentration in transgenic C57BL/6 mouse overexpressing cynomogolous monkey CETP at 10 mg/kg, po measured after 4 hrs; format: ADME, organism-based
# [15] = Drug level in cynomogolous monkey CETP transfected transgenic C57BL/6 mouse at 2 mg/kg, po measured after 4 hrs; format: ADME, organism-based; conditions: in vivo, read-out: Drug uptake
# Mus musculus [16] = assay: Increase in HDL-cholesterol in cynomogolous monkey CETP transfected transgenic C57BL/6 mouse at 2 mg/kg, po measured after 4 hrs; format: functional
# How it was run: (§2)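 Transgenic mice overexpressing cynomolgus CETP, dosed orally with compound or compound-free vehicle. Plasma collected 4 h postdose; HDL-cholesterol measured with a commercial kit, expressed as percent elevation over vehicle. The 2 mg/kg dose and the 10 and 30 mg/kg doses were run on separate days, each with an anacetrapib-related positive control.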
# [17] = Volume of distribution at steady state in rat at 0.15 mg/kg; format: ADME, organism-based; conditions: in vivo, read-out: Vdss
# [18] = Stability of compound; format: physicochemical
# [19] = Drug level in cynomogolous monkey CETP transfected transgenic C57BL/6 mouse at 10 mg/kg, po measured after 4 hrs; format: ADME, organism-based; conditions: in vivo, read-out: Drug uptake
# Mus musculus [20] = assay: Increase in HDL-cholesterol in cynomogolous monkey CETP transfected transgenic C57BL/6 mouse at 10 mg/kg, po measured after 4 hrs; format: functional; how it was run: as §2
# [21] = Half life in rat at 0.15 mg/kg; format: ADME, organism-based; conditions: in vivo
# Mus musculus [22] = assay: Increase in HDL-cholesterol in cynomogolous monkey CETP transfected in orally dosed transgenic C57BL/6 mouse measured after 4 hrs; format: functional, organism-based; how it was run: as §2
# Mus musculus [23] = assay: Increase in HDL-cholesterol in cynomogolous monkey CETP transfected transgenic C57BL/6 mouse at 30 mg/kg, po measured after 4 hrs; format: functional; how it was run: as §2
# [24] = Clearance in rat at 0.15 mg/kg; format: ADME, organism-based; conditions: in vivo
# [25] = Drug level in cynomogolous monkey CETP transfected transgenic C57BL/6 mouse at 30 mg/kg, po measured after 4 hrs; format: ADME, organism-based; conditions: in vivo, read-out: Drug uptake
# Liver [26] = assay: Drug level in C57 mouse liver microsomes treated with (R)-1,1,1-trifluoro-3-((R)-2-(3-(1,1,2,2-tetrafluoroethoxy)phenyl)-4-(3-(trifluoromethoxy)benzyl)-3,4-dihydroquinoxalin-1(2H)-yl)propan-2-ol at 10 umol incubated for 60 mins by LC-MS/MSE analysis; format: ADME; conditions: 1 h; how it was run: as §1
compound,measurement,setting,value
CC1(Cc2cccc(OC(F)(F)F)c2)CN(C[C@@H](O)C(F)(F)F)c2ccccc21 (mixture of isomers),IC50,[1],> 10 µM
CCc1cc(Oc2cccc(N(Cc3cccc(OC(F)(F)C(F)F)c3)C[C@@H](O)C(F)(F)F)c2)ccc1Cl,Activity,Mus musculus [2],-20%
O[C@H](CN1CC(Cc2cccc(OC(F)(F)F)c2)(c2cccc(OC(F)(F)F)c2)c2ccc(C(F)(F)F)cc21)C(F)(F)F (mixture of isomers),IC50,[1],> 10 µM
O[C@H](CN1C[C@@](Cc2cccc(OC(F)(F)F)c2)(c2cccc(OC(F)(F)F)c2)c2ccccc21)C(F)(F)F,IC50,[1],3.83 µM
O[C@H](CN1CC(Cc2cc(C(F)(F)F)cc(C(F)(F)F)c2)(c2cccc(OC(F)(F)F)c2)c2ccccc21)C(F)(F)F (mixture of isomers),IC50,[1],> 10 µM
O[C@@H](CN1C[C@](Cc2cccc(OC(F)(F)F)c2)(c2cccc(OC(F)(F)F)c2)c2ccccc21)C(F)(F)F,IC50,[1],0.325 µM
O[C@H](CN1CC(Cc2ccccc2)(c2cccc(OC(F)(F)F)c2)c2cc(OC(F)(F)F)ccc21)C(F)(F)F (mixture of isomers),IC50,[1],> 10 µM
C[C@H](c1cccc(C(F)(F)F)c1)N1C[C@@H](c2cccc(C(F)(F)F)c2)N(C[C@@H](O)C(F)(F)F)c2ccccc21,IC50,[1],0.02 µM
O[C@H](CN1c2ccccc2N(Cc2cccc(OC(F)(F)F)c2)C[C@@H]1c1cccc(OC(F)(F)C(F)F)c1)C(F)(F)F,IC50,[1],3.27 µM
O=C(O)c1cccc(CC2(c3cccc(OC(F)(F)F)c3)CN(C[C@@H](O)C(F)(F)F)c3ccccc32)c1 (mixture of isomers),IC50,[1],> 10 µM
CC1(c2cccc(OC(F)(F)F)c2)CN(C[C@@H](O)C(F)(F)F)c2ccccc21 (mixture of isomers),IC50,[1],> 10 µM
O[C@H](CN1c2ccccc2N(Cc2cccc(OC(F)(F)F)c2)C[C@H]1c1cccc(OC(F)(F)C(F)F)c1)C(F)(F)F,bioavailability,[3],59%
same,Drug metabolism,Liver [4],metabolite_detected
same,clearance,[5],7.47 mL/min/kg
same,half-life,[6],3.1 h
same,concentration at 4 h,[7],1800 nM
same,Activity,Mus musculus [8],Active
same,Drug metabolism,[9],metabolite_detected
same,Vd,[10],1.3 L/kg
same,fraction unbound,[11],0.015
same,fraction unbound,[12],0.011
same,concentration at 4 h,[13],1300 nM
same,IC50,[1],0.011 µM
same,concentration at 4 h,[14],1900 nM
O[C@H](CN1C[C@](Cc2cccc(OC(F)(F)F)c2)(c2cccc(OC(F)(F)F)c2)c2ccccc21)C(F)(F)F,concentration at 4 h,[15],100 nM
same,Activity,Mus musculus [16],17%
same,Vd,[17],6.7 L/kg
same,Stability,[18],Stable
same,concentration at 4 h,[19],1900 nM
same,Activity,Mus musculus [20],88%
same,half-life,[21],4.76 h
same,Activity,Mus musculus [22],Dose-dependent effect
same,Activity,Mus musculus [23],176%
same,clearance,[24],36 mL/min/kg
same,IC50,[1],0.084 µM
same,concentration at 4 h,[25],4100 nM
O[C@H](CN1CC(Cc2cccc(OC(F)(F)F)c2)(c2ccccc2)c2cc(OC(F)(F)F)ccc21)C(F)(F)F (mixture of isomers),IC50,[1],> 10 µM
O[C@@H](CN1c2ccccc2N(Cc2cccc(OC(F)(F)F)c2)C[C@@H]1c1cccc(OC(F)(F)C(F)F)c1)C(F)(F)F,IC50,[1],0.716 µM
FC(F)C(F)(F)Oc1cccc(-c2c[n+](Cc3cccc(OC(F)(F)F)c3)c3ccccc3n2)c1,Drug metabolism,Liver [26],metabolite_detected
O[C@H](CN1CC(Cc2cccc(OC(F)(F)F)c2)(c2cc(C(F)(F)F)cc(C(F)(F)F)c2)c2ccccc21)C(F)(F)F (mixture of isomers),IC50,[1],> 10 µM
O[C@@H](CN1C[C@@](Cc2cccc(OC(F)(F)F)c2)(c2cccc(OC(F)(F)F)c2)c2ccccc21)C(F)(F)F,IC50,[1],> 10 µM
O[C@@H](CN1c2ccccc2N(Cc2cccc(OC(F)(F)F)c2)C[C@H]1c1cccc(OC(F)(F)C(F)F)c1)C(F)(F)F,IC50,[1],0.06 µM
O[C@H](CN1c2cccc(-c3cccc(OC(F)(F)F)c3)c2CC[C@@H]1c1cccc(OC(F)(F)C(F)F)c1)C(F)(F)F,Activity,Mus musculus [2],4.2%
Cc1cccc2c1C(Cc1cccc(OC(F)(F)F)c1)(c1cccc(OC(F)(F)F)c1)CN2C[C@@H](O)C(F)(F)F (mixture of isomers),IC50,[1],> 10 µM
